The conditions of series [1]: cited from earlier work.
For series [2] the following is noted: co‐administration of CYP3A‐inducing rifampin; cited from earlier work.
Series [3] in a line: Safety monitoring in the trial. The series is classed as in vivo, human (patient with ALK‐positive NSCLC). In short, it runs like this: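 Safety was monitored by physical examination and laboratory tests on days 1 and 15, with safety visits on days 8 and 29. Triplicate 12-lead recordings were taken predose on day 1 (before the oral CYP3A inhibitor, 150 mg q.d. from day 2) and on days 8 and 15 of co-treatment with the ALK inhibitor. QT was corrected by Fridericia.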

The format of series [4] is in vivo, human (patients with ALK‐positive NSCLC). As to conditions: for Crizotinib Cmin,ss: enrolled patient; for AUC(0-t): human, oral, Crizotinib AUC0–12, enrolled patient. In short, it runs like this: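 Patients on standard oral ALK inhibitor (250 mg b.i.d., ≥14 days) with trough <310 ng/mL got oral CYP3A inhibitor 150 mg q.d. from day 2 for 14 days. Plasma sampled predose and 0.5–12 h (11 points) on days 1 and 15, plus trough on day 8. LC-MS/MS with ether extraction, isotope-labelled internal standard, 1–5,000 ng/mL. AUC0–12 by noncompartmental analysis.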

The next series deals with NSCLC. As to conditions: cited from earlier work.
Another series relates to ALK. The following applies: lactam metabolite, two diastereoisomers; cited from earlier work.

SMILES strings stand for the structures. Like-named read-outs stand apart in the source and are kept apart here.

The AUC(0-t) is the area under the concentration-time curve up to a stated or last time point. A high value points to more exposure.

Take `CCc1cc2c(cc1N1CCC(N3CCOCC3)CC1)C(C)(C)c1[nH]c3cc(C#N)ccc3c1C2=O` [alectinib]: the “Increase of combined AUC of alectinib and the M4 metabolite” value in series [1] (administration of the CYP3A inhibitor posaconazole) is recorded as 36%. Moreover, the “CYP3A contribution to clearance” value in series [1] (alectinib) is reported as 40–50%.
Consider `C[C@@H](Oc1cc(-c2cnn(C3CCNCC3)c2)cnc1N)c1c(Cl)ccc(F)c1Cl` [crizotinib], for which the “Decrease of crizotinib AUC” value in series [2] was 72%. Besides, in series [3] (before cobicistat treatment, on crizotinib, triplicate ECG), the QTcF is reported as 394 ms. This molecule also showed a Heart rate in series [3] (day 1, before cobicistat, on crizotinib) of 56 bpm. Also, the “Mean crizotinib Cmin,ss at screening” value in series [4] (7 screened patients, oral crizotinib 250 mg b.i.d., steady state, plasma) is given as 279 ± 77 ng/mL. In addition, the “AUC0–12 ratio” value in series [4] (crizotinib with cobicistat (14 days) vs baseline) was determined as 1.78. For the same molecule, the “Crizotinib Cmin,ss” value is recorded as 158 ng/mL in series [4] (day 1, before cobicistat, crizotinib 250 mg b.i.d.) and 308 ng/mL in series [4] (day 8, with oral cobicistat 150 mg q.d.). In addition, the area under the curve AUC(0-t) in series [4] (plasma, after 14 days of cobicistat treatment) worked out at 3920 ng·h/mL; in series [4] (plasma, baseline (before cobicistat), steady state), 2210 ng·h/mL. Moreover, the “Underexposed patients (Cmin,ss < 310 ng/mL)” value in series [4] (unselected NSCLC population screened (5 of 7 patients)) turned out to be 71%. In addition, in series [4] (with cobicistat for 14 days vs before cobicistat), the “Increase of crizotinib AUC0–12” value was found to be 78%. In addition, in the series with NSCLC (lowest quartile vs. the combined upper three quartiles, 90% confidence interval: 1.62–6.36), the “Hazard ratio (progression-free survival model)” value is reported as 3.2. Further, the ORR in the series with NSCLC (quartile with the highest Cmin,ss) was 60–75%; in the series on NSCLC (quartile with the lowest Cmin,ss (< 310 ng/mL)), 24–47%.
Regarding `C[C@@H](Oc1cc(-c2cnn(C3CCNC(=O)C3)c2)cnc1N)c1c(Cl)ccc(F)c1Cl` (some centres unmarked) [PF‐06260182], in the series with ALK, the “ALK‐inhibiting activity” value is listed as 4–8%.
For `CCc1cc2c(cc1N1CCC(NCCO)CC1)C(C)(C)c1[nH]c3cc(C#N)ccc3c1C2=O` [M4], the “Activity of metabolite relative to alectinib” value in series [1] is listed as “equipotently active”.
`CC(C)c1nc(CN(C)C(=O)N[C@@H](CCN2CCOCC2)C(=O)N[C@H](CC[C@H](Cc2ccccc2)NC(=O)OCc2cncs2)Cc2ccccc2)cs1` [cobicistat]: the QTcF is 410 ms in series [3] (day 8 of cobicistat treatment, with crizotinib) and 413 ms in series [3] (day 15 of cobicistat treatment, with crizotinib). Further, the Heart rate in series [3] (day 15, crizotinib plus cobicistat) turned out to be 54 bpm. For the same molecule, the “Safety signals / adverse events” value in series [3] (single patient, crizotinib 250 mg b.i.d. plus cobicistat 150 mg q.d. for 14 days) is recorded as “No safety signals occurred”. Besides, in series [3] (single patient, crizotinib plus cobicistat), the Laboratory changes result is given as “no significant laboratory changes except a grade I increase in transaminases”.

These data come from publication PMC7993319 (Clinical and Translational Science, 2020).
